Series [1] in a line: Apparent permeability of the compound from apical to basolateral side in human Caco2 cells at 5 uM after 21 to 28 days by LC/MS analysis. In kind it is ADME, cell-based. The note with it: Caco-2. The essentials: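 5 μM in HBSS (DMSO <1%) dosed apical or basolateral on 21−28-day confluent Caco-2 monolayers, both sides pH 7.4. Sampled at 2 h, quantified by LC/MS with four-point calibration. Monolayer integrity checked by pre-experiment TEER (450−650 Ωcm2) and Lucifer yellow; efflux ratio = Papp B→A / Papp A→B.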
(In general: Passage across Caco-2 layers is used to estimate intestinal permeability.)

The target of another series is Cytochrome P450 3A4 (Homo sapiens, UniProt P08684). The experiment in a line: Inhibition of CYP3A4 in human liver microsomes using midazolam as substrate after 5 mins by LC-MS/MS analysis. The series is classed as ADME, Microsome. (Microsomes from liver hold many membrane-bound enzymes, among them those of drug oxidation.)
Cytochrome P450 3A4, sequence (P08684 whole entry): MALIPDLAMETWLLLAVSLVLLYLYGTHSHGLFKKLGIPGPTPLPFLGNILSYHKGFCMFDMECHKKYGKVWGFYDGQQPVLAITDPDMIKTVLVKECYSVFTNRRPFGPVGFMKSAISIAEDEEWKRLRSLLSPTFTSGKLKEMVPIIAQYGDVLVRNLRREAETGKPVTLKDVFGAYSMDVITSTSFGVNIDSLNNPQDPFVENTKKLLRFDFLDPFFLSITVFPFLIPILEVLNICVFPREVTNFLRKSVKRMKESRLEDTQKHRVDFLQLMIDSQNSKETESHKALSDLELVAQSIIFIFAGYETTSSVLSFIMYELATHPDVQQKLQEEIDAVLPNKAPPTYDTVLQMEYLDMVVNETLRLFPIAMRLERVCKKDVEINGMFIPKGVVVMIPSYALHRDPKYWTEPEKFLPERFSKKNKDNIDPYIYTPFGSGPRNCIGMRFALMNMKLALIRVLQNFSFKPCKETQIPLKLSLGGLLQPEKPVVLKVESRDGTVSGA
The test system of a further series is HL-60. The experiment in a line: Antiproliferative activity against human HL60 cells after 48 hrs. To be noted: HL-60, 48 h. The series is classed as functional, cell-based.
Series [2] concerns Ramos. The experiment in a line: Antiproliferative activity against human Ramos cells after 48 hrs. The series is classed as functional, cell-based.
The test system of series [3] is HCT-116. The experiment in a line: Antitumor activity against human HCT116 cells xenografted in BALB/c nude mouse assessed as tumor growth inhibition at 75 mg/kg, po qd administered thrice in a week for 15 days. The series is classed as functional. The note with it: HCT-116, 360 h, read-out: GI.
A short description of series [4]: Terminal half life in BALB/c mouse at 75 mg/kg, po by LC-MS/MS analysis. In kind it is ADME, organism-based. The arrangement: dose 75 mg/kg, route oral. To be noted: in vivo, read-out: beta t1/2 (converted). A digest of the protocol:
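Male BALB/c mice, ~10−12 weeks, 17−22 g. Given 75 mg/kg by oral gavage as a suspension in 0.5% methylcellulose/0.1% Tween 80. Serial blood taken by cardiac puncture over 0−24 h into K3EDTA; plasma stored at −70 °C. Analysis by LC−MS/MS, parameters by noncompartmental methods.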

The subject of series [5] is Ramos. Nature of the series: Antitumor activity against human Ramos cells xenografted in BALB/c nude mouse assessed as tumor growth inhibition at 15 mg/kg, ip qd on a 5 days on 5 days off schedule for 15 days. The series is classed as functional. To be noted: route intraperitoneal, read-out: GI. A general note: Xenograft models place foreign cells or tissue in a host animal.

Series [6] can be described thus: Solubility of the compound in PBS buffer at 250 uM at pH 7 by UV spectrophotometry. The series is classed as physicochemical.
Another series addresses Cytochrome P450 2D6 (Homo sapiens, UniProt P10635). Nature of the series: Inhibition of CYP2D6 in human liver microsomes using dextromethorphan as substrate after 30 mins by LC-MS/MS analysis. The series is classed as ADME, Microsome. The essentials:
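Human liver microsomes with 1 mM NADPH at 37 °C. Test concentrations 0.05, 0.25, 0.5, 2.5, 5 and 25 μM; final DMSO 0.35%. CYP1A: 0.25 mg/mL microsomes, ethoxyresorufin 0.5 μM, 5 min. CYP2D6: 0.5 mg/mL microsomes, dextromethorphan 5 μM, 30 min. IC50 from the fall in metabolite formation versus vehicle control. Selective inhibitors served as positive controls.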

Series [7] in a line: Terminal half life in BALB/c mouse at 5 mg/kg, iv by LC-MS/MS analysis. To be noted: in vivo, read-out: beta t1/2 (converted). The series is classed as ADME, organism-based. The arrangement: dose 5 mg/kg, route intravenous.
The subject of series [8] is HCT-116. The experiment in a line: Antiproliferative activity against human HCT116 cells after 48 hrs. The series is classed as functional, cell-based. The note with it: HCT-116, 48 h.
The test system of the next series is DU-145. Nature of the series: Antiproliferative activity against human DU145 cells after 48 hrs. The series is classed as functional, cell-based. To be noted: DU-145, 48 h.
The next series relates to COLO 205. The experiment in a line: Antiproliferative activity against human COLO205 cells after 48 hrs. The series is classed as functional, cell-based. The note with it: COLO 205, 48 h.
In series [9] the test system is Ramos. The experiment in a line: Antitumor activity against human Ramos cells xenografted in po/ip dosed BALB/c nude mouse assessed as tumor growth inhibition. In kind it is functional, organism-based. The essentials:
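Female BALB/c nude mice implanted sc in right flank with 7 × 10^6 Ramos cells; dosing began 12 days after inoculation at about 200 mm3, n = 8–10/group. Arms: 75 mg/kg po q.d. 2 days on/5 off in MC/Tween, or 15 mg/kg ip q.d.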

Series [10] is described as follows: Clearance in BALB/c mouse at 5 mg/kg, iv by LC-MS/MS analysis. In kind it is ADME, organism-based. Set-up: dose 5 mg/kg, route intravenous. To be noted: in vivo.
Series [11] can be described thus: Half life in human liver microsomes at 5 uM by LC-MS/MS analysis. In kind it is ADME, Microsome. The essentials: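 5 μM with mouse, rat, dog or human liver microsomes (~0.87 mg/mL), 50 mM potassium phosphate pH 7.4, NADPH regeneration system, 37 °C.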
Series [12] in a line: Oral bioavailability in Beagle dog at 10 mg/kg by LC-MS/MS analysis. The note with it: in vivo.
For series [13], the target named is Cyclin-dependent kinase 2 (Homo sapiens) (UniProt P24941). The experiment in a line: Inhibition of CDK2 in human HCT116 cells assessed as Rb phosphorylation at 40 nM after 24 hrs by Western blot analysis. The series is classed as cell-based. The note with it: HCT-116. A digest of the protocol:
(§1)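 HCT-116 cells (2 × 10^5 in McCoy's medium with 2 mM L-glutamine and 10% FBS) seeded 16−24 h before dosing. Each dish exposed to one compound concentration or DMSO for 24 h. Lysis in modified RIPA buffer; protein by Bradford. 30 μg lysate run on 10% SDS−PAGE, blotted to PVDF, probed for phospho-Rb and β-actin. ECL detection.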

The target is the same in series [14]. The experiment in a line: Inhibition of CDK2 in human HCT116 cells assessed as Rb phosphorylation at 200 nM after 24 hrs by Western blot analysis. In kind it is cell-based. To be noted: HCT-116. A digest of the protocol: as §1
Series [15] can be described thus: Oral bioavailability in BALB/c mouse at 75 mg/kg by LC-MS/MS analysis. In kind it is ADME, organism-based. The note with it: in vivo. A digest of the protocol:
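Male BALB/c mice (~10−12 weeks, 17−22 g) gavaged with 75 mg/kg as a suspension in 0.5% methylcellulose/0.1% Tween 80. Serial blood by cardiac puncture over 0−24 h into K3EDTA, plasma stored at −70 °C, LC−MS/MS; parameters by noncompartmental analysis.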

Molecules are shown by their SMILES. In brackets after ≈: the same amount, converted by molar mass. Activity calls are given as the source filed them. No cut-off for these calls is given here.

Cytochrome P450 2D6, sequence (P10635 whole entry): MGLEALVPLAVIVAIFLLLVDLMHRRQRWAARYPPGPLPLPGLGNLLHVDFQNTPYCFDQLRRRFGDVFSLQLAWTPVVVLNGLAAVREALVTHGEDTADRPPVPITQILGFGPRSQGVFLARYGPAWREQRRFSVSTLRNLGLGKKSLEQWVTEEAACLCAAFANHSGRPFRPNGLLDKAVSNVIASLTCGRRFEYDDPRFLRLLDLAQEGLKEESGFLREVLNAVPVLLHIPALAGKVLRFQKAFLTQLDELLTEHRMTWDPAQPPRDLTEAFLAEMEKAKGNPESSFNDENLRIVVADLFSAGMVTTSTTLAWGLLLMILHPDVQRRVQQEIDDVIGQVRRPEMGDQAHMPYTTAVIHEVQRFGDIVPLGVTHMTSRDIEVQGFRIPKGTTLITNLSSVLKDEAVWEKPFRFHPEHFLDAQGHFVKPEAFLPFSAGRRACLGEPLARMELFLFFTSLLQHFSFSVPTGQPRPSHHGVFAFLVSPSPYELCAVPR

The term Papp A→B denotes the apparent permeability from the apical to the basolateral side of a cell layer. The term IC50 denotes the concentration that inhibits the measured activity by half. One may read the solubility as the dissolved amount per volume that the medium holds. In general, clearance refers to the rate of elimination divided by the concentration. Read a low clearance as a low capacity for elimination. As usually defined, the bioavailability is the share of a dose that reaches the circulation, judged against a reference dose that is usually intravenous. A higher bioavailability goes with much systemic uptake. In the case of `CN1C/C=C/CCOc2cccc(c2)-c2ccnc(n2)Nc2cccc(c2)C1` [ZOTIRACICLIB], the Papp A→B at 5 µM in series [1] came out at 28 ×10⁻⁶ cm/s. The half-inhibitory concentration (IC50) on Cytochrome P450 3A4 was above 25000 nM; with HL-60 it was 59 nM; with Ramos [2], 33 nM; against Cytochrome P450 2D6 it was 950 nM; in the series with HCT-116 [8] it was 79 nM; with DU-145, 140 nM. Besides, the concentration for half-maximal inhibition (IC50) with COLO 205 worked out at 72 nM. Moreover, the inhibition in vivo at 75 mg/kg in the series on HCT-116 [3] stood at 82%. In addition, the half-life in series [4] is 6.1 h; in series [7], 4.6 h. In addition, in the series on Ramos [5], the inhibition in vivo at 15 mg/kg turned out to be 63%. The solubility at 250 µM in [6] stood at 71.8 µg/mL (≈ 193 µM). For the same compound, the “growth inhibition (GI)” value in the series with Ramos [9] is “Dose-dependent effect”. This compound also showed a clearance in series [10] of 110 mL/min/kg. Further, the half-life at 5 µM in series [11] turned out to be 0.75 h. Moreover, the figures for the bioavailability in [12] and in series [15] were 37% and 24%, respectively. Also, the inhibition result in series [13] and in series [14] was “Active” each time.

For the origin of these results see ChEMBL document CHEMBL1944548, “Discovery of kinase spectrum selective macrocycle (16E)-14-methyl-20-oxa-5,7,14,26-tetraazatetracyclo[19.3.1.1(2,6).1(8,12)]heptacosa-1(25),2(26),3,5,8(27),9,11,16,21,23-decaene (SB1317/TG02), a potent inhibitor of cyclin dependent kinases (CDKs), Janus kinase 2 (JAK2), and fms-like tyrosine …” (J Med Chem, 2012).
